The text below walks through data of ChEMBL document CHEMBL4219235, “Novel fatty acid chain modified GLP-1 derivatives with prolonged in vivo glucose-lowering ability and balanced glucoregulatory activity” (Bioorg Med Chem, 2018).

Activity calls are given as the source filed them. Where only a bound is given, the exact number is not on record here.

In data set [1] the test system is Mus musculus. The data set can be described thus: Antidiabetic activity in STZ/diet-induced obese C57BL/6 mouse assessed as reduction in size of white adipocytes at 25 nmol/kg, ip administered daily for 4 weeks measured post last dose. Type of data set: functional, organism-based.
The test system of data set [2] is Rattus norvegicus. The data set can be described thus: Antidiabetic activity in Sprague-Dawley rat assessed as time required to increase in plasma insulin level at 25 nmol/kg, ip treated 30 mins prior to glucose challenge by ELISA. It is filed as functional. In a few lines:
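Male SD rats (200–250 g), fasted 12 h, n = 6/group, received 25 nmol/kg i.p. or saline 30 min before an oral glucose load (10 g/kg, set as 0 min). EDTA plasma insulin was measured by rat insulin ELISA.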
On the technique in general: In an ELISA, binding on a coated surface is turned into a signal by an enzyme label.

Data set [3] has as its system Mus musculus. The data set can be described thus: Antidiabetic activity in STZ/diet-induced obese C57BL/6 mouse assessed as reduction in food intake at 25 nmol/kg, ip measured after 6 hrs relative to control. Type of data set: functional. More on the design: scale not given: the % may be the effect or the level left. In outline:
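Acute study in fasted mice given an i.p. dose; food intake was measured at 6 h after administration.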

In data set [4] the test system is Mus musculus. Kind of data set: Antidiabetic activity in STZ-induced diabetic Kunming mouse model assessed as increase in islet beta-cell area 25 nmol/kg, ip administered once daily for 3 weeks measured post last dose by hematoxylin and eosin staining based assay. Type of data set: functional, organism-based. In a few lines:
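STZ-diabetic mice were dosed 25 nmol/kg i.p. once daily; normal mice and saline-treated mice served as references. After 21 days the pancreas was fixed, sectioned at 5 µm and stained with H&E. Islet area was measured by manually tracing the islet perimeter; n = 6/group.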

The test system of data set [5] is Rattus norvegicus. Kind of data set: Antidiabetic activity in Sprague-Dawley rat assessed as blood glucose level at 25 nmol/kg, ip treated 30 mins prior to glucose challenge measured at 15 mins interval for 180 mins by OGTT (reference value: 13.8 +/- 1.31 nmol/L). Type of data set: functional.
Data set [6] relates to Mus musculus. Kind of data set: Antidiabetic activity in STZ/diet-induced obese C57BL/6 mouse assessed as reduction in serum total cholesterol level at 25 nmol/kg, ip administered daily for 4 weeks measured post last dose. It is filed as functional, organism-based. In a few lines: (§1)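 Male C57BL/6J DIO mice on high-fat diet were treated for 4 weeks with saline as control; LFD-fed mice (n = 6/group) were used as normal reference. Water intake, food intake and body weight were recorded daily. Terminal serum leptin and adiponectin were measured by ELISA. TC, TG, HDL, LDL, ALT and AST were measured on a clinical chemistry analyzer.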

In data set [7] the test system is Mus musculus. Kind of data set: Antidiabetic activity in STZ/diet-induced obese C57BL/6 mouse assessed as reduction in ratio of LDL to HDL level at 25 nmol/kg, ip administered daily for 4 weeks measured post last dose. It is filed as functional, organism-based. In a few lines:
as §1

Data set [8] relates to Mus musculus. Kind of data set: Antidiabetic activity in STZ/diet-induced obese C57BL/6 mouse assessed as reduction in serum AST level at 25 nmol/kg, ip administered daily for 4 weeks measured post last dose. Type of data set: functional, organism-based. In outline: as §1
In data set [9] the test system is Mus musculus. Kind of data set: Antidiabetic activity in STZ/diet-induced obese C57BL/6 mouse assessed as reduction in body weight gain at 25 nmol/kg, ip administered daily for 4 weeks measured daily during compound dosing. It is filed as functional, organism-based. In a few lines: as §1
For data set [10], the system named is Mus musculus. Kind of data set: Antidiabetic activity in STZ/diet-induced obese C57BL/6 mouse assessed as reduction in cumulative food intake at 25 nmol/kg, ip administered daily for 4 weeks measured daily during compound dosing relative to control. Type of data set: functional. Further details: scale not given: the % may be the effect or the level left. In a few lines:
as §1

The test system of data set [11] is Mus musculus. Kind of data set: Hypoglycemic activity in STZ-induced diabetic Kunming mouse model assessed as time required to reduce blood glucose level of […] at 150 nmol/kg, ip administered as single dose. Type of data set: functional. In a few lines:
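Non-fasted STZ-diabetic Kunming mice with free access to food and water received a single i.p. injection (25 or 150 nmol/kg) or saline; n = 6/group. Blood glucose was followed over time. Euglycemic duration was defined as time below 8.35 mmol/L, and glucose AUC0–36h was calculated.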

The test system of data set [12] is Mus musculus. Kind of data set: Antidiabetic activity in STZ/diet-induced obese C57BL/6 mouse assessed as reduction in cumulative water intake at 25 nmol/kg, ip administered daily for 4 weeks measured daily during compound dosing relative to control. Further details: scale not given: the % may be the effect or the level left. It is filed as functional. In outline: as §1

The test system of data set [13] is INS1. Kind of data set: Cytoprotective activity against H2O2-induced glucolipotoxicity in rat INS-1 cells assessed as reduction in apoptosis at 10 nM after 24 hrs by Annexin-V-FITC/propidium iodide staining based flow cytometric analysis. Type of data set: functional, cell-based. In a few lines:
(§2)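 INS-1 cells, about 5000/well, were seeded for 24 h, then exposed to glucolipotoxic medium, 50 µM H2O2 or 1 µM STZ, plus peptide at 10 nM, for 24 h. Apoptosis was analyzed by flow cytometry; triplicate, repeated three times.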
In general terms: A flow cytometer gives signals particle by particle.

In data set [14] the test system is Mus musculus. The data set can be described thus: Antidiabetic activity in C57BL/6 mouse assessed as reduction in blood glucose AUC (0 to 120 mins) at 25 nmol/kg, ip treated 30 mins prior to glucose challenge by IPGTT. Type of data set: functional, organism-based. In a few lines:
(§3)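 Male C57BL/6 mice, 6 weeks old, fasted overnight (12 h), n = 6/group; given 25 nmol/kg or saline i.p., then i.p. glucose challenge (2.0 g/kg) 30 min later, set as 0 h. Glucose challenges were repeated at 6 h intervals to mimic three meals a day. Blood glucose was followed and AUC calculated.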

The nature of data set [15]: Stability of the compound in Sprague-Dawley rat plasma by LC-MS/MS analysis. Type of data set: ADME, cell-free. In outline:
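Compounds were incubated in plasma from adult male SD rats at 37 °C for up to 72 h. Samples at each time point underwent solid-phase extraction and LC-MS/MS analysis to follow degradation and derive half-life.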

In data set [16] the test system is INS1. Kind of data set: Cytoprotective activity against STZ-induced oxidative stress in rat INS-1 cells assessed as reduction in apoptosis at 10 nM after 24 hrs by Annexin-V-FITC/propidium iodide staining based flow cytometric analysis. Type of data set: functional, cell-based. In a few lines: as §2
The subject of data set [17] is Rattus norvegicus. Kind of data set: Antidiabetic activity in Sprague-Dawley rat assessed as reduction in blood glucose AUC at 25 nmol/kg, ip treated 30 mins prior to glucose challenge measured at 15 mins interval for 180 mins by OGTT. It is filed as functional, organism-based.
Data set [18] deals with Mus musculus. Kind of data set: Antidiabetic activity in STZ/diet-induced obese C57BL/6 mouse assessed as reduction in size of brown adipocytes at 25 nmol/kg, ip administered daily for 4 weeks measured post last dose. Type of data set: functional, organism-based.
Data set [19] relates to Mus musculus. Kind of data set: Antidiabetic activity in STZ/diet-induced obese C57BL/6 mouse assessed as reduction in serum ALT level at 25 nmol/kg, ip administered daily for 4 weeks measured post last dose. Type of data set: functional, organism-based. In outline: as §1
Data set [20] relates to Mus musculus. The data set can be described thus: Antidiabetic activity in STZ/diet-induced obese C57BL/6 mouse assessed as increase in serum adiponectin level at 25 nmol/kg, ip administered daily for 4 weeks measured post last dose. Type of data set: functional, organism-based. In outline:
as §1

The subject of data set [21] is Mus musculus. The data set can be described thus: Hypoglycemic activity in STZ-induced diabetic Kunming mouse model assessed as time required to reduce blood glucose level of […] at 25 nmol/kg, ip administered as single dose. It is filed as functional. In a few lines: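 Non-fasted STZ-diabetic Kunming mice with free access to food and water received a single i.p. injection (25 or 150 nmol/kg) or saline; n = 6/group. Blood glucose was followed over time.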

The test system of data set [22] is Mus musculus. Kind of data set: Antidiabetic activity in STZ-induced diabetic Kunming mouse model assessed as fasting blood glucose level at 25 nmol/kg, ip administered once daily for 3 weeks measured at 5 days interval for 21 days during compound dosing (reference value: […]). It is filed as functional. In outline: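 STZ diabetes induced with 40 mg/kg/day i.p. for 5 consecutive days after overnight fasting. Mice with fasting glucose ≥11.1 mM were grouped by matched body weight and dosed 25 nmol/kg i.p. once daily for 3 weeks; saline served as control. Fasting plasma glucose was measured every five days, and HbA1c at day 24; n = 6/group.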

Data set [23] relates to Mus musculus. The data set can be described thus: Antidiabetic activity in C57BL/6 mouse assessed as reduction in blood glucose level at 25 nmol/kg, ip treated 30 mins prior to glucose challenge measured after 120 mins by IPGTT. Type of data set: functional, organism-based. In outline:
as §3

With `CC[C@H](C)[C@H](NC(=O)[C@H](Cc1ccccc1)NC(=O)[C@H](CCC(=O)O)NC(=O)[C@H](CCCCN)NC(=O)[C@H](C)NC(=O)[C@H](C)NC(=O)[C@H](CCC(N)=O)NC(=O)CNC(=O)[C@H](CCC(=O)O)NC(=O)[C@H](CC(C)C)NC(=O)[C@H](Cc1ccc(O)cc1)NC(=O)[C@H](CO)NC(=O)[C@H](CO)NC(=O)[C@@H](NC(=O)[C@H](CC(=O)O)NC(=O)[C@H](CO)NC(=O)[C@@H](NC(=O)[C@H](Cc1ccccc1)NC(=O)[C@@H](NC(=O)CNC(=O)[C@H](CCC(=O)O)NC(=O)CNC(=O)[C@@H](N)Cc1cnc[nH]1)[C@@H](C)O)[C@@H](C)O)C(C)C)C(=O)N[C@@H](C)C(=O)N[C@@H](Cc1c[nH]c2ccccc12)C(=O)N[C@@H](CC(C)C)C(=O)N[C@H](C(=O)N[C@@H](CCCCN)C(=O)NCC(=O)N[C@@H](CCCNC(=N)N)C(=O)N[C@@H](CSC1CC(=O)N(CCCCCCCCCCCC(=O)O)C1=O)C(N)=O)C(C)C` (stereo partly drawn), the result with Mus musculus [1], with Mus musculus [4], in the data set with Mus musculus [6], in the data set on Mus musculus [8], with Mus musculus [9] and in the data set on INS1 [13] was Active. Moreover, the outcome in the data set with Mus musculus [14], in the data set on INS1 [16], in the data set on Rattus norvegicus [17], in the data set with Mus musculus [18], in the data set on Mus musculus [19] and in the data set with Mus musculus [20] was Active. In addition, the result with Mus musculus [23] was Active. Besides, the Time with Rattus norvegicus [2] was 15 to 60 min; in the data set with Mus musculus [11] it was 11.5 h; with Mus musculus [21], 9.7 h. Further, the Activity entry was “<=34.5%” in the data set with Mus musculus [3]; 6.7e+06 nmol/L in the data set with Rattus norvegicus [5]; 24.9% with Mus musculus [10]; “<=33.5%” in the data set on Mus musculus [12]; 1.07e+07 nmol/L in the data set on Mus musculus [22]. Further, the result with Mus musculus [7] was inactive. In addition, the Stability result in data set [15] is given as “Stable”.
